Results taken from ChEMBL document CHEMBL2331248, “Synthesis and biological evaluation of novel 2,4-disubstituted quinazoline analogues as GPR119 agonists” (Bioorg Med Chem, 2013).
pEC50: −log10 of the molar value. The source made the active and inactive calls. The rule behind the calls is not given here.

Key:
Type in all cases: functional, cell-based
[1] = molecular target: T1, Glucose-dependent insulinotropic receptor (Homo sapiens, UniProt Q8TDV5); test: Agonist activity at human GPR119 expressed in HEK293 cells assessed as cAMP accumulation after 60 mins
T1 sequence (Q8TDV5 whole entry): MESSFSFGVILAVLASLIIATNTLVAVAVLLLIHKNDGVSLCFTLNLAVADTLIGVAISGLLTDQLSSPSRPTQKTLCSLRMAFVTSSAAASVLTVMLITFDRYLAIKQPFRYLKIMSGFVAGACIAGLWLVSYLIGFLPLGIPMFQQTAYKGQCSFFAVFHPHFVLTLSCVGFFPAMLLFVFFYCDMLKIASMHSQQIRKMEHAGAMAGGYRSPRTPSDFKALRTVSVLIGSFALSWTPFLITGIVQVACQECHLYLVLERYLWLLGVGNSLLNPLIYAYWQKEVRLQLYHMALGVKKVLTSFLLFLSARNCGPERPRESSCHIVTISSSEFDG
Summary of the method: (§1)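 HEK293 cells (4x10³/well) seeded, after 24h transiently transfected with human GPR119 expression plasmid via Lipofectamine/Plus; 24h later exposed to compounds in KRBH with 0.1% BSA and 500 μM IBMX, 60 min, 37 C. Lysed 10 min at room temperature (50 mM phosphate, 1 M KF, 1.25% Triton X-100, pH 7.0); cAMP read by HTRF. EC50 taken as concentration giving 50% of OEA cAMP stimulation; %max relative to OEA maximal effect.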

[2] = molecular target: T2, Glucose-dependent insulinotropic receptor (Homo sapiens) (UniProt Q8TDV5); test: Agonist activity at human GPR119 expressed in HEK293 cells assessed as cAMP accumulation after 60 mins relative to OEA; summary of the method: as §1
T2 sequence (whole entry): T1 sequence (Q8TDV5 whole entry)

[3] = molecular target: T2, Glucose-dependent insulinotropic receptor (Homo sapiens); test: Agonist activity at human GPR119 expressed in HEK293 cells assessed as cAMP accumulation at 10 uM after 60 mins
[4] = molecular target: T2, Glucose-dependent insulinotropic receptor (Homo sapiens); test: Agonist activity at human GPR119 expressed in HEK293 cells assessed as cAMP accumulation at 10 uM after 60 mins relative to OEA; summary of the method: as §1

Structure (SMILES) | pEC50 [1] | Emax [2] | Activity [3] | Emax [4]
COc1cc2nc(N3CCC4CCC(C3)N4Cc3ccccc3)nc(Nc3ccc(S(C)(=O)=O)cc3)c2cc1OC (racemic) | < 5.00 | 23.4% | – | –
COc1cc2nc(Nc3ccc(S(C)(=O)=O)cc3)nc(N3CCC4CCC(C3)N4Cc3ccccc3)c2cc1OC (racemic) | < 5.00 | 32.8% | – | –
COc1cc2nc(Nc3ccc(S(C)(=O)=O)cc3)nc(NCC3CC4CCC(C3)N4C(=O)OC(C)(C)C)c2cc1OC (centres undefined) | < 5.00 | 15.1% | – | –
COc1cc2nc(N3CCC4CCC(C3)N4C(=O)OC(C)(C)C)nc(Nc3ccc(S(C)(=O)=O)cc3)c2cc1OC (racemic) | < 5.00 | 32.7% | – | –
COc1cc2nc(Nc3ccc(S(C)(=O)=O)cc3)nc(N3CCC4CCC(C3)N4C(=O)OC(C)(C)C)c2cc1OC (racemic) | < 5.00 | 37.5% | – | –
CCCCCCCC/C=C\CCCCCCCC(=O)NCCO [OLEOYLETHANOLAMIDE] | 5.66 | – | – | –
COc1cc2nc(N3CCC4CCC(C3)N4Cc3ccccc3)nc(Nc3ccc(S(C)(=O)=O)cc3F)c2cc1OC (racemic) | < 5.00 | 44.3% | – | –
COc1cc2nc(NCC3CC4CCC(C3)N4C(=O)OC(C)(C)C)nc(Nc3ccc(S(C)(=O)=O)cc3)c2cc1OC (centres undefined) | < 5.00 | 19.9% | – | –
COc1cc2nc(Nc3ccc(S(C)(=O)=O)cc3)nc(NC3CC4CCC(C3)N4C(=O)OC(C)(C)C)c2cc1OC (centres undefined) | < 5.00 | 17% | – | –

Further lines, results first:

pEC50 [1] | Emax [2] | Activity [3] | Emax [4] | Structure (SMILES)
< 5.00 | 17.9% | – | – | COc1cc2nc(OC3CCN(C(=O)OC(C)(C)C)CC3)nc(Nc3ccc(S(C)(=O)=O)cc3)c2cc1OC
< 5.00 | 17.4% | – | – | COc1cc2nc(Nc3ccc(S(C)(=O)=O)cc3)nc(OCC3CCN(C(=O)OC(C)(C)C)CC3)c2cc1OC
< 5.00 | 20.6% | – | – | COc1cc2nc(Nc3ccc(S(C)(=O)=O)cc3)nc(OC3CCN(C(=O)OC(C)(C)C)CC3)c2cc1OC
< 5.00 | 19.6% | – | – | COc1cc2nc(OC3CCN(C(=O)OC(C)(C)C)CC3)nc(Nc3ccc(S(C)(=O)=O)cc3F)c2cc1OC
< 5.00 | 21.3% | – | – | COc1cc2nc(Nc3ccc(S(C)(=O)=O)cc3F)nc(OCC3CCN(C(=O)OC(C)(C)C)CC3)c2cc1OC
– | – | inactive | inactive | COc1cc2nc(OCC3CCN(C(=O)OC(C)(C)C)CC3)nc(Nc3ccc(S(C)(=O)=O)cc3)c2cc1OC
< 5.00 | 33.2% | – | – | COc1cc2nc(OCC3CCN(C(=O)OC(C)(C)C)CC3)nc(Nc3ccc(S(C)(=O)=O)cc3F)c2cc1OC
< 5.00 | 19.7% | – | – | COc1cc2nc(Nc3ccc(S(C)(=O)=O)cc3F)nc(OC3CCN(C(=O)OC(C)(C)C)CC3)c2cc1OC
6.00 | 53.7% | – | – | COc1cc2nc(NCC3CC4CCC(C3)N4C(=O)OC(C)(C)C)nc(Nc3ccc(S(C)(=O)=O)cc3F)c2cc1OC (centres undefined)
6.00 | 46.2% | – | – | COc1cc2nc(NC3CC4CCC(C3)N4C(=O)OC(C)(C)C)nc(Nc3ccc(S(C)(=O)=O)cc3F)c2cc1OC (centres undefined)
6.00 | 56.9% | – | – | COc1cc2nc(N3CCC4CCC(C3)N4C(=O)OC(C)(C)C)nc(Nc3ccc(S(C)(=O)=O)cc3F)c2cc1OC (racemic)
